Measured values taken from ChEMBL document CHEMBL5058577, “EUbOPEN Chemogenomics Library 2 (Multiplex)” (2022).

System: HEK-293T
Assay: Multiplex assay against HEK293T
Assay type: toxicity, cell-based
Settings: human
Procedure, shortened: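 Phenotypes for tubulin, mitochondrial mass and membrane permeability are expressed as per cents of healthy-nucleus cells. Cells were stained live at seeding with Hoechst33342, BioTracker Green Microtubule Cytoskeleton Dye, MitoTracker Red and Annexin V Alexa Fluor 680, then imaged after compound addition on a CQ1 microscope at 37°C and 5% CO2. Machine-learning gating in CellPathfinder separated Hoechst high-intensity objects from normal cells, divided normal cells by nuclear state (healthy, pyknosed, fragmented) and divided pyknosed cells into mitotic or apoptotic.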

[1] = 12 h, 1 µM, compound concentration 1 uM, replicate 1
[2] = 12 h, 1 µM, compound concentration 1 uM, replicate 2
[3] = 12 h, 10 µM, compound concentration 10 uM, replicate 1
[4] = 12 h, 10 µM, compound concentration 10 uM, replicate 2
[5] = 24 h, 1 µM, compound concentration 1 uM, replicate 1
[6] = 24 h, 1 µM, compound concentration 1 uM, replicate 2
[7] = 24 h, 10 µM, compound concentration 10 uM, replicate 1
[8] = 24 h, 10 µM, compound concentration 10 uM, replicate 2
[9] = 48 h, 1 µM, compound concentration 1 uM, replicate 1
[10] = 48 h, 1 µM, compound concentration 1 uM, replicate 2
[11] = 48 h, 10 µM, compound concentration 10 uM, replicate 1
[12] = 48 h, 10 µM, compound concentration 10 uM, replicate 2

CC(=O)Nc1cccc2c1c(Sc1ccc(Cl)cc1)c(C)n2CC(=O)O [AZD1981]
Population Apoptotic (%) [1]: 37% | Population Fragmented Nuclei (%) [1]: 6% | Population Healthy Nuclei (%) [1]: 81% | Population Hoechst High Intensity Objects (%) [1]: 6% | Population Membrane Permeable-Phenotype (%) [1]: 0% | Population Mitochondria Different-Phenotype (%) [1]: 46% | Population Mitotic Cells (%) [1]: 62% | Population Normal (%) [1]: 93% | Population Pyknosed Nuclei (%) [1]: 11% | Population Tubulin-Different-Phenotype (%) [1]: 28% | Total Cell Count [1]: 405 | Population Apoptotic (%) [2]: 60% | Population Fragmented Nuclei (%) [2]: 5% | Population Healthy Nuclei (%) [2]: 80% | Population Hoechst High Intensity Objects (%) [2]: 8% | Population Mitochondria Different-Phenotype (%) [2]: 57% | Population Mitotic Cells (%) [2]: 40% | Population Normal (%) [2]: 91% | Population Pyknosed Nuclei (%) [2]: 13% | Population Tubulin-Different-Phenotype (%) [2]: 18% | Total Cell Count [2]: 314 | Population Apoptotic (%) [3]: 38% | Population Fragmented Nuclei (%) [3]: 8% | Population Healthy Nuclei (%) [3]: 78% | Population Hoechst High Intensity Objects (%) [3]: 7% | Population Membrane Permeable-Phenotype (%) [3]: 0% | Population Mitochondria Different-Phenotype (%) [3]: 44% | Population Mitotic Cells (%) [3]: 61% | Population Normal (%) [3]: 92% | Population Pyknosed Nuclei (%) [3]: 12% | Population Tubulin-Different-Phenotype (%) [3]: 29% | Total Cell Count [3]: 403 | Population Apoptotic (%) [4]: 60% | Population Fragmented Nuclei (%) [4]: 6% | Population Healthy Nuclei (%) [4]: 77% | Population Hoechst High Intensity Objects (%) [4]: 15% | Population Mitochondria Different-Phenotype (%) [4]: 60% | Population Mitotic Cells (%) [4]: 39% | Population Normal (%) [4]: 84% | Population Pyknosed Nuclei (%) [4]: 15% | Population Tubulin-Different-Phenotype (%) [4]: 26% | Total Cell Count [4]: 318 | Population Apoptotic (%) [5]: 20% | Population Fragmented Nuclei (%) [5]: 9% | Population Healthy Nuclei (%) [5]: 80% | Population Hoechst High Intensity Objects (%) [5]: 2% | Population Membrane Permeable-Phenotype (%) [5]: 0% | Population Mitochondria Different-Phenotype (%) [5]: 33% | Population Mitotic Cells (%) [5]: 79% | Population Normal (%) [5]: 97% | Population Pyknosed Nuclei (%) [5]: 9% | Population Tubulin-Different-Phenotype (%) [5]: 23% | Total Cell Count [5]: 568 | Population Apoptotic (%) [6]: 54% | Population Fragmented Nuclei (%) [6]: 7% | Population Hoechst High Intensity Objects (%) [6]: 9% | Population Mitochondria Different-Phenotype (%) [6]: 42% | Population Mitotic Cells (%) [6]: 45% | Population Normal (%) [6]: 90% | Population Pyknosed Nuclei (%) [6]: 11% | Population Tubulin-Different-Phenotype (%) [6]: 16% | Total Cell Count [6]: 398 | Population Apoptotic (%) [7]: 40% | Population Fragmented Nuclei (%) [7]: 7% | Population Healthy Nuclei (%) [7]: 79% | Population Hoechst High Intensity Objects (%) [7]: 4% | Population Membrane Permeable-Phenotype (%) [7]: 0% | Population Mitochondria Different-Phenotype (%) [7]: 28% | Population Mitotic Cells (%) [7]: 59% | Population Normal (%) [7]: 95% | Population Pyknosed Nuclei (%) [7]: 13% | Population Tubulin-Different-Phenotype (%) [7]: 25% | Total Cell Count [7]: 526 | Population Apoptotic (%) [8]: 59% | Population Fragmented Nuclei (%) [8]: 8% | Population Healthy Nuclei (%) [8]: 81% | Population Hoechst High Intensity Objects (%) [8]: 12% | Population Mitochondria Different-Phenotype (%) [8]: 45% | Population Mitotic Cells (%) [8]: 40% | Population Normal (%) [8]: 87% | Population Pyknosed Nuclei (%) [8]: 9% | Population Tubulin-Different-Phenotype (%) [8]: 19% | Total Cell Count [8]: 387 | Population Apoptotic (%) [9]: 21% | Population Fragmented Nuclei (%) [9]: 15% | Population Healthy Nuclei (%) [9]: 78% | Population Hoechst High Intensity Objects (%) [9]: 1% | Population Membrane Permeable-Phenotype (%) [9]: 1% | Population Mitochondria Different-Phenotype (%) [9]: 18% | Population Mitotic Cells (%) [9]: 78% | Population Normal (%) [9]: 98% | Population Pyknosed Nuclei (%) [9]: 6% | Population Tubulin-Different-Phenotype (%) [9]: 10% | Total Cell Count [9]: 908 | Population Apoptotic (%) [10]: 38% | Population Fragmented Nuclei (%) [10]: 13% | Population Healthy Nuclei (%) [10]: 79% | Population Hoechst High Intensity Objects (%) [10]: 3% | Population Mitochondria Different-Phenotype (%) [10]: 20% | Population Mitotic Cells (%) [10]: 61% | Population Normal (%) [10]: 96% | Population Tubulin-Different-Phenotype (%) [10]: 12% | Total Cell Count [10]: 570 | Population Apoptotic (%) [11]: 37% | Population Fragmented Nuclei (%) [11]: 14% | Population Healthy Nuclei (%) [11]: 78% | Population Hoechst High Intensity Objects (%) [11]: 2% | Population Membrane Permeable-Phenotype (%) [11]: 0% | Population Mitochondria Different-Phenotype (%) [11]: 18% | Population Mitotic Cells (%) [11]: 62% | Population Normal (%) [11]: 97% | Population Pyknosed Nuclei (%) [11]: 7% | Population Tubulin-Different-Phenotype (%) [11]: 11% | Total Cell Count [11]: 751 | Population Apoptotic (%) [12]: 33% | Population Fragmented Nuclei (%) [12]: 16% | Population Hoechst High Intensity Objects (%) [12]: 4% | Population Mitochondria Different-Phenotype (%) [12]: 26% | Population Mitotic Cells (%) [12]: 66% | Population Normal (%) [12]: 95% | Population Pyknosed Nuclei (%) [12]: 5% | Total Cell Count [12]: 556
